We go through three molecules from paper PMC11495195 (Drug Design, Development and Therapy, 2024).

For series [1], the target named is PDHK1 (Homo sapiens, UniProt Q15118). The series is described as follows: In vitro PDHK activity assay. Format: biochemical. Conditions: read-out: Inhibition% at 10 µM, PDHK1, 10 µM; mean ± SD (n = 5).
Series [2] can be described thus: Body weight and side-effects in H1299 xenograft mice. In kind it is in vivo. The note with it: 6 mg/kg intraperitoneal; for body weight change: after 21 days of administration. In outline:
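Female BALB/c nude mice, 5 weeks old, kept pathogen-free, received 1.4 × 10^6 NCI-H1299 cells subcutaneously. At about 75 mm3 tumours, mice were randomised (n = 5). Dosing was intraperitoneal at 6 mg/kg: vehicle (2% DMSO, 30% PEG-400, 68% ddH2O) or test compound daily for 21 days, doxorubicin every 3 days. Body weight was weighed every 3 days; mean ± SEM.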

Series [3] in a line: In vitro liver microsome stability, human. Format: in vitro ADME. Conditions: human liver microsomes; mean ± SD (n = 5). In outline:
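Test compound at 20 μM final was incubated with 0.5 mg/mL human or mouse liver microsomes and NADPH in 0.1 M phosphate buffer for 30 min at 37°C. The reaction was quenched with 2 volumes of cold acetonitrile plus internal standard, held overnight at −20°C and centrifuged. Supernatant was analysed by UPLC-MS/MS. 6-Hydroxycoumarin was the positive control; a no-NADPH blank was the negative control.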
(Microsomes from liver hold many membrane-bound enzymes, among them those of drug oxidation.)

What is called inhibition is the change of the read-out against control, counted positive when it falls.

Sequence of PDHK1 (Q15118 29-436): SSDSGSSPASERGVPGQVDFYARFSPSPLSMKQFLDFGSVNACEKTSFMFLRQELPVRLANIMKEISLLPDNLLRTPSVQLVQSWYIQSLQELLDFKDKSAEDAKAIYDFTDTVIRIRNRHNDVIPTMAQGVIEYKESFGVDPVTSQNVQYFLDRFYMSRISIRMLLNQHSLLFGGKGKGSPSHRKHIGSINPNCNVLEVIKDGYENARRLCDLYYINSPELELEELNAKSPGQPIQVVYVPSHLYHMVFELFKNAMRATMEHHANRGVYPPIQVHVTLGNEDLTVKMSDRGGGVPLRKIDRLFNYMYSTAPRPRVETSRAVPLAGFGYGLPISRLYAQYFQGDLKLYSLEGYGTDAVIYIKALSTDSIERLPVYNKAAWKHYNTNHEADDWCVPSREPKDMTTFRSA

On to `O=C1c2ccccc2C(=O)c2c(Oc3ccc(C(=O)C(Cl)Cl)cc3[N+](=O)[O-])cccc21` [Compound 18, 1-(4-(2,2-Dichloroacetyl)-2-nitrophenoxy)anthracene-9,10-dione], for which the inhibition at 10 µM in series [1] fell in the range of 26.5 to 30.1%. `COc1cccc2c1C(=O)c1c(O)c3c(c(O)c1C2=O)C[C@@](O)(C(=O)CO)C[C@@H]3O[C@H]1C[C@H](N)[C@H](O)[C@H](C)O1` [DOX, doxorubicin, reference compound]: in series [2], the body weight change entry was “significant body weight loss”.

`CC(C)Oc1ccc(S(=O)(=O)c2ccc(Oc3cc(OCC(N)=O)c(C(=O)C(Cl)Cl)cc3[N+](=O)[O-])cc2)cc1` [Compound 32, 2-(2-(2,2-Dichloroacetyl)-5-(4-((4-isopropoxyphenyl)sulfonyl)phenoxy)-4-nitrophenoxy)acetamide]: the other side-effects result in series [2] (21 days) is listed as “No other side-effects were observed”. The body weight change entry in series [2] is given as “decreased very little”. In addition, the “CLint” value in series [3] is 29.7 µL/min/mg.
